High-throughput results (PubChem)
FLuc inhib CS: firefly luciferase enzyme inhibitors, primary screen, artefact control for luciferase-based inhibitor screens, biochemical, luminescence, ATPLite; Luciferin 4-monooxygenase (Photinus pyralis), P08659; 10 min; inhibition, % at 10 µM; 200,000 compounds, 1.5% hits;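 active means inhibition above about 50% when tested at 10 µM, limit read from the data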
Target sequence (P08659 whole entry, looked up): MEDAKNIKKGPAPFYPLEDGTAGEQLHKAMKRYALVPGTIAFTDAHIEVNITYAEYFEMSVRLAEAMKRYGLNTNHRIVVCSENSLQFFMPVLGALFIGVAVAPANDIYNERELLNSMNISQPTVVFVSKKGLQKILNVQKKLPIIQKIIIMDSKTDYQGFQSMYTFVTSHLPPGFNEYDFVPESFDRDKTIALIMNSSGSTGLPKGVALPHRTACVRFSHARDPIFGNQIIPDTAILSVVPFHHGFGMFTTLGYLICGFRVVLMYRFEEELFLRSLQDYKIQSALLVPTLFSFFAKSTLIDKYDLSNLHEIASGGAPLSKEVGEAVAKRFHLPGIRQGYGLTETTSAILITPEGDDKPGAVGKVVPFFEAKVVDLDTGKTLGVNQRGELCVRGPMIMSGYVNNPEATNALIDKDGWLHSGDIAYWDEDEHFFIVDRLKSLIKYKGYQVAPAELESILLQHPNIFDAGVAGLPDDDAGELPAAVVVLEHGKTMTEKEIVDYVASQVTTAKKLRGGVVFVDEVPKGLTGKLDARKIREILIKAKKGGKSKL
Pf gametocyte: late stage P. falciparum gametocyte viability inhibitors, primary screen, ATP luminescence, HTS. P. falciparum stage V gametocytes, 24 h. 150,000 compounds, 0.065% hits. inhibition, % at 10.9 µM;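 active means inhibition above the mean plus 3 SD of compounds within the control limits, set per campaign, cut at about 38% in these data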;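 further: 0% = DMSO wells and 100% = medium only without gametocytes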
STAT1 activator: STAT1 signaling activators, primary screen, cell-based, HTS, luciferase reporter | activation (% of control), % at 5.5 µM | NIH 3T3 STAT1-luciferase reporter, IFN-gamma, luminescence; 100% = IFN-gamma alone, no compound | 200,000 compounds, 2.6% hits | AID 932, 2007;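 active means activation above the screen-wide mean activation plus 3 SD, cut at about 130% in these data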;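 further: raw ratio to IFN-gamma control signal so 100% means no change and 0% no light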
FLuc act counter: FLuc activators, initial screening, artefact control for FLuc-dependent activation tests, biochemical, ATPlite luminescence; Luciferin 4-monooxygenase (Photinus pyralis), P08659; ATPlite luciferase biochemical, 10 min; 0 = ATP-free wells, 1 = DMSO control; activation factor at 10 µM; 200,000 tested, under 10 active;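 active means luciferase activation factor, scaled between plate controls, of at least 2 with compound at 10 µM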
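System: cell-free luciferase reagent; medium: PBS as buffer for the ATP substrate; doses: test compounds dosed from 2 mM stocks in 100% DMSO; incubation: 10 min, room temperature; measured by: luminescence from luciferase reaction; read-out: luciferase activation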
NF-kB neuron act: activators of NF-kB expression in neurons, primary screen, cell-based, HTS; 190,000 compounds, 1.6% hits; human neuronal cells, NF-kB reporter expression; hits give high values; fold change at 12.5 µM; in the data active means fold change above about 3.3
APP 5'UTR act: activators of APP 5'UTR luciferase reporter, primary screen, SH-SY5Y cells; activation, % at 2 µM; SH-SY5Y APP 5'UTR luciferase reporter, luminescence; zero percent = DMSO vehicle wells; 190,000 compounds, 1% hits; AID 1276, 2008;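 active means activation above a set limit, based on mean plus 3 SD of controls, cut at about 140% in these data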
STAT1 activ conf: STAT1 signaling activators, confirmation, cell-based, HTS, luciferase reporter; shares compounds with STAT1 activator; activation (% of control), % at 5.7 µM; AID 1262, 2008; NIH 3T3 STAT1-luciferase reporter, IFN-gamma potentiation, luminescence; 100% = IFN-gamma EC80 alone, no compound; 1,200 compounds, 97% hits;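 active means activation above a set limit carried over from the earlier primary STAT1 screen, cut at about 140% in these data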;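 further: simple ratio to median IFN-gamma plus DMSO wells so 0% means no light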
NFkB act: NF-kB reporter activators, TNF-alpha stimulated, counter-screen for STAT1 activator project, cell-based, HEK293T, luciferase luminescence | 1,200 compounds, 43% hits | activation (% of control), % at 5.7 µM | shares compounds with STAT1 activator | AID 1306, 2008 | 100% = TNF-alpha with vehicle only;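 active means activation above the mean of solvent-only control wells plus 3 SD, set per campaign, cut at about 130% in these data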;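 further: TNF-alpha given at a submaximal dose yielding about 80% of full reporter signal; values are well signal over median control so 100% means no change and 0% no light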
STAT3 act STAT1c: STAT3 reporter activation by STAT1 hits, confirmation, counter-screen for STAT1 activator project, U3A cells, luciferase, luminescence; AID 1316, 2008; shares compounds with STAT1 activator; IL-6; cells lack STAT1; 100 = IL-6 alone, no compound effect; 1,200 compounds, 46% hits; activation (% of control), % at 5.7 µM;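 active means activation above the solvent-only control well mean plus 3 SD, set per plate batch, cut at about 110% in these data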;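 further: 0% = no luminescence and 100% = median IL-6 plus DMSO wells; higher means more STAT3 reporter activation so hits are non-selective activators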
Active calls of the source: *; . = no result given. Sampled rows, rich in hits. Any-hit rate of the full collection: about 3.5%.

SMILES	FLuc inhib CS	Pf gametocyte	STAT1 activator	FLuc act counter	NF-kB neuron act	APP 5'UTR act	STAT1 activ conf	NFkB act	STAT3 act STAT1c
Cc1ccc(/C(N)=N/OC(=O)c2ccc3c(c2)OCO3)cc1	78*	8	156*	0.2	5*	142*	186*	136*	105
O=C(O)c1ccc(N/N=C/C=C/c2ccccc2[N+](=O)[O-])cc1	1	.	163*	1	0.87	113	177*	139*	129*
CC(C)N1CSC(=S)N(Cc2ccccc2)C1	-3	.	99	1	2.8	32	.	.	.
Cc1ccc(Nc2cc(C)nn2-c2nc(C)cc(=O)[nH]2)cc1	-5	.	232*	1.1	0.14	-92	181*	167*	88
O=C(CC1SC(N2CCCCC2)=NC1=O)Nc1cccc(C(=O)O)c1 (configuration not stated)	-7	-1	97	1.1	1.2	-13	.	.	.
O=C(NCCN1CCOCC1)c1cc(-c2ccc(Br)cc2)on1	0	2	99	1	0.93	2	.	.	.
COc1ccc(-n2nc3ccccc3n2)cc1	8	.	116	0.9	1.5	11	.	.	.
COc1ccc(CC2(CO)CCN(C(C)COc3ccccc3)CC2)cc1 (configuration not stated)	-3	-1	101	1	1	-12	.	.	.
Cc1cc(C(=O)COC(=O)c2cc(Cl)ccc2N)c(C)n1Cc1ccco1	34	2	156*	0.7	2	171*	185*	128	115*
N#CCC(=O)Nc1nc(-c2ccc3c(c2)OCCO3)cs1	37	-18	165*	0.6	0.55	51	169*	125	113*
CN(C)c1ccc(-c2ccncc2)cc1	2	.	.	1	.	.	.	.	.
O=C1c2ccc([N+](=O)[O-])cc2C(=O)N1c1ccc([N+](=O)[O-])cn1	.	12	.	.	.	.	.	.	.
Cc1cc(-c2cccs2)n[nH]1	0	-8	99	1	0.97	20	.	.	.
CCN(CC)CCNC(=O)c1cn(-c2ccccc2)nc1-c1cccs1	-3	25	101	1	0.87	-9	.	.	.
CCOC(=O)c1c(C)[nH]c(N=Nc2cccc(OC)c2)c1C	33	17	198*	0.7	1.2	253*	235*	144*	103
COc1ccc2[nH]c3c(c2c1)CCn1c-3nc2ccccc2c1=O	42	.	153*	0.6	5.5*	184*	298*	116	93
Cc1ccc2oc(-c3ccc(C)c(NC(=S)NC(=O)c4cccs4)c3)nc2c1	12	.	154*	0.9	3.4*	222*	145*	119	132*
Cc1occc1C(=O)Nc1ccc2ccccc2c1	21	.	156*	0.8	9.3*	164*	207*	125	152*
O=C(Nc1nc2cc3c(cc2s1)OCCO3)c1cccs1	.	26	.	.	.	.	.	.	.
CC(=O)NCCN=Cc1sc2ccccc2c1O	-2	.	110	1	1.1	16	.	.	.
O=C(CCCOc1ccc(Cl)cc1Cl)N1CCN(c2ccccn2)CC1	-6	-18	102	1.1	0.91	-8	.	.	.
O=C(/C=C/c1ccc(F)cc1)Nc1nc2ccccc2[nH]1	22	.	154*	0.8	1.9	161*	189*	119	91
